Test results taken from ChEMBL document CHEMBL4725448, “Substituted Azabicyclo[2.2.1]heptanes as Selective Orexin-1 Antagonists: Discovery of JNJ-54717793” (ACS Med Chem Lett, 2020).
pKi: −log10 of the molar value. In brackets after ≈: the same amount, converted by molar mass.

How the values were obtained:
[1] = biological target: T1, Orexin/Hypocretin receptor type 1 (Homo sapiens, UniProt O43613); assay: Binding affinity to human […]
T1 sequence (O43613 whole entry): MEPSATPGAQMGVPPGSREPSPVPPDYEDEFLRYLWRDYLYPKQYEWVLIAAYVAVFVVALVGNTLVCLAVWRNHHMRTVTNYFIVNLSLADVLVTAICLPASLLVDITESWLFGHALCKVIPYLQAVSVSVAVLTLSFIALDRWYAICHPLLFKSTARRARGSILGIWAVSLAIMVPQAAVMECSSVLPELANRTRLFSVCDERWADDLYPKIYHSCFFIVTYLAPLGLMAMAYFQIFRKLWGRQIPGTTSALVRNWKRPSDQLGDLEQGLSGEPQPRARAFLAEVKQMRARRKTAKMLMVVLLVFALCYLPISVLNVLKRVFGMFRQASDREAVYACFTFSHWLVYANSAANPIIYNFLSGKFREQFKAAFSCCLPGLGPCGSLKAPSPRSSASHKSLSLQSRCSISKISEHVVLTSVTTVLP

Orexin receptor type 2 = biological target: T2, Orexin receptor type 2 (Homo sapiens, UniProt O43614); assay: Binding affinity to human OX2R
T2 sequence (O43614 whole entry): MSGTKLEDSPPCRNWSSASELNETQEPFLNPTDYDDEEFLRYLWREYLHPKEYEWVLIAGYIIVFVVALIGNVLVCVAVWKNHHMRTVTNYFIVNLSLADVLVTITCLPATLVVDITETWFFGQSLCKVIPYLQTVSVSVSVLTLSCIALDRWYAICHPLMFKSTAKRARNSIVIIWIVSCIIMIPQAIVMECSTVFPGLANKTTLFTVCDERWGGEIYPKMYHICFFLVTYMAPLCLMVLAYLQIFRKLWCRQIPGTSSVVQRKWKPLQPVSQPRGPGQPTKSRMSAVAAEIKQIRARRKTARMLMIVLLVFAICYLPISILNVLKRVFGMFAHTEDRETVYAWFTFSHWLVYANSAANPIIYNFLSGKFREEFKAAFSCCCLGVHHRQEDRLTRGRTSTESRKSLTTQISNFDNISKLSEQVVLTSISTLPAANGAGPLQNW

[2] = Drug concentration in Sprague-Dawley rat plasma at 30 mg/kg, po after 0.5 hrs by LC-MS/MS analysis; type: ADME, organism-based
How it was run: (§1)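 Brain and plasma levels (ng/mL) sampled 0.5 h after oral dosing at 10 or 30 mg/kg, alongside the ex vivo tenia tecta occupancy study.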

[3] = Ex vivo receptor occupancy at OX1R in Sprague-Dawley rat brain tenia tecta using [3H]SB-674042 labelling at 30 mg/kg, po measured after 2 hrs by autoradiography; type: functional
How it was run: (§2)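 Ex vivo OX1R binding autoradiography in rat tenia tecta after a 30 mg/kg po dose; percent occupancy read at 0.5 and 2 h.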

[4] = Ex vivo receptor occupancy at OX1R in Sprague-Dawley rat brain tenia tecta using [3H]SB-674042 labelling at 30 mg/kg, po measured after 0.5 hrs by autoradiography; type: functional; how it was run: as §2
[5] = Drug concentration in Sprague-Dawley rat brain at 30 mg/kg, po after 0.5 hrs by LC-MS/MS analysis; type: ADME, organism-based; conditions: read-out: Ct; how it was run: as §1
[6] = Stability in human liver microsomes assessed as extraction ratio; type: ADME, Microsome; conditions: read-out: ERH
How it was run: (§3)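 Metabolic stability in human or rat liver microsomes, expressed as extraction ratios.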

[7] = Stability in rat liver microsomes assessed as extraction ratio; type: ADME, Microsome; conditions: read-out: ERH; how it was run: as §3
[8] = Protein binding in rat brain assessed as free fraction; type: ADME, tissue-based
[9] = Ex vivo receptor occupancy at OX1R in Sprague-Dawley rat brain tenia tecta using [3H]SB-674042 labelling at 10 mg/kg, po measured after 2 hrs by autoradiography; type: functional
How it was run: (§4)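 Rats received a single oral dose, and OX1R occupancy was measured by ex vivo binding autoradiography in brain tenia tecta sections at 0.5, 2 and 6 h after dosing. Occupancy is expressed as percent. Brain and plasma drug levels (ng/mL) were also sampled at the 0.5 h time point.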

[10] = Drug concentration in Sprague-Dawley rat brain at 10 mg/kg, po after 0.5 hrs by LC-MS/MS analysis; type: ADME, organism-based; conditions: read-out: Ct; how it was run: as §1
[11] = Ex vivo receptor occupancy at OX1R in Sprague-Dawley rat brain tenia tecta using [3H]SB-674042 labelling at 10 mg/kg, po measured after 0.5 hrs by autoradiography; type: functional; how it was run: as §4
[12] = Permeability across basolateral to apical side in MDCK cells; type: ADME, cell-based, Canis lupus familiaris; conditions: dog
[13] = Permeability across apical to basolateral side in MDCK cells; type: ADME, cell-based, Canis lupus familiaris; conditions: dog
PXR (NR1I2) = biological target: T3, PXR (NR1I2) (Homo sapiens, UniProt O75469); assay: Induction of human PXR at 10 uM relative to control; type: ADME; conditions: read-out: Activity
T3 sequence (O75469 whole entry): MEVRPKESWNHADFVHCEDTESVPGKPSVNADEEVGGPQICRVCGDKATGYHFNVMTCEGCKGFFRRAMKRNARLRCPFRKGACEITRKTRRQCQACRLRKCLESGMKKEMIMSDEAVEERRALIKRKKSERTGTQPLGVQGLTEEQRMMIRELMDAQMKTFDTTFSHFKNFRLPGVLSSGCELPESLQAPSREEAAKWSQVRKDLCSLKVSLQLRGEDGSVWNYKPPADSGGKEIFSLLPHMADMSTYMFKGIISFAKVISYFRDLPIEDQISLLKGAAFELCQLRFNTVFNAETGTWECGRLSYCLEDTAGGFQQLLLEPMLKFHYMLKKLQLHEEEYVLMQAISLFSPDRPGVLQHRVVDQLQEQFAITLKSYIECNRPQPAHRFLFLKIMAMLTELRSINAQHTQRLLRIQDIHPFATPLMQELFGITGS
How it was run: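 Human PXR activation as an indirect measure of CYP3A4 induction, at 10 μM, expressed as % of rifampicin control activation.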

[14] = Protein binding in rat plasma assessed as free fraction; type: ADME, cell-free
[15] = Protein binding in human plasma assessed as free fraction; type: ADME, cell-free
[16] = Ex vivo receptor occupancy at OX1R in Sprague-Dawley rat brain tenia tecta using [3H]SB-674042 labelling at 10 mg/kg, po measured after 6 hrs by autoradiography; type: functional; how it was run: as §4
[17] = Ex vivo receptor occupancy at OX1R in po dosed rat tenia tecta after 60 mins; type: functional, organism-based; conditions: 1 h
[18] = Drug concentration in Sprague-Dawley rat plasma at 10 mg/kg, po after 0.5 hrs by LC-MS/MS analysis; type: ADME, organism-based; how it was run: as §1
Homo sapiens = organism: Homo sapiens; assay: Selectivity index, ratio of Ki for human OX2R to Ki for human OX1R

SMILES	pKi [1]	pKi (Orexin receptor type 2)	hepatic extraction ratio [6]	hepatic extraction ratio [7]	further results
O=C(c1cc(F)ccc1-c1ncccn1)N1[C@@H]2CC[C@H]1[C@H](Nc1cnc(C(F)(F)F)cn1)C2	7.19	6.14	–	–	–
Cc1ccc(-n2nccn2)c(C(=O)N2[C@@H]3CC[C@H]2[C@H](COc2ccc(F)cn2)C3)n1	–	–	–	–	concentration at 0.5 h [2]: 930 ng/mL; Activity [3]: 30%; Activity [4]: 50%; concentration at 0.5 h [5]: 313 ng/mL
O=C(c1ccccc1-n1nccn1)N1[C@@H]2CC[C@H]1[C@H](Nc1cnc(C(F)(F)F)cn1)C2	7.52	6.11	< 0.3	0.31	–
O=C(c1ccccc1-n1nccn1)N1C2CCC1C(Nc1ccc(C(F)(F)F)cn1)C2 (racemic)	7.28	5.85	0.69	0.87	–
Cc1ccc(-n2nccn2)c(C(=O)N2[C@@H]3CC[C@H]2[C@H](COc2ccccn2)C3)n1	–	–	–	–	concentration at 0.5 h [2]: 118 ng/mL; Activity [3]: 20%; Activity [4]: 50%; concentration at 0.5 h [5]: 8 ng/mL
O=C(c1cc(F)ccc1-c1ncccn1)N1C2CCC1C(COc1ccc(F)cn1)C2 (racemic)	7.39	6.80	0.81	0.76	–
Cc1ccc(-n2nccn2)c(C(=O)N2C3CCC2C(COc2ccc(F)cn2)C3)c1 (racemic)	–	7.14	–	–	concentration at 0.5 h [2]: 55 ng/mL; Activity [3]: 43%; Activity [4]: 49%; concentration at 0.5 h [5]: 16 ng/mL
O=C(c1cccc(F)c1-c1ncccn1)N1[C@@H]2CC[C@H]1[C@H](Nc1ncc(C(F)(F)F)cc1F)C2	7.82	5.96	0.49	0.8	fraction unbound [8]: 0.027; Activity [9]: 70%; concentration at 0.5 h [10]: 539 ng/mL; Activity [11]: 81%; Papp B→A [12]: 71.3 ×10⁻⁶ cm/s; Papp A→B [13]: 7.7 ×10⁻⁶ cm/s; activity at 10 µM (PXR (NR1I2)): 39%; fraction unbound [14]: 0.064; fraction unbound [15]: 0.056; Activity [16]: 46%; EC50 [17]: 0.25 µg/mL (≈ 0.526 µM); ED50 ([17]; po, time 60 min): 4.8 mg/kg; concentration at 0.5 h [18]: 837 ng/mL
O=C(c1ccccc1-n1nccn1)N1C2CCC1C(Oc1ccc(C(F)(F)F)cn1)C2 (racemic)	6.89	5.57	–	–	–
O=C(c1cccc(F)c1-c1ncccn1)N1C2CCC1C(Oc1ccc(C(F)(F)F)cn1)C2 (racemic)	6.89	< 5.00	–	–	–
O=C(c1ccccc1-n1nccn1)N1C2CCC1C(Nc1ccc(Cl)cn1)C2 (racemic)	7.02	5.67	0.88	> 0.92	Ratio Ki (Homo sapiens): 20
O=C(c1cccn2ccnc12)N1CCC(F)(F)[C@@H](Oc2ccc3ccccc3n2)C1	8.74	6.00	–	–	–
O=C(c1nccc2[nH]cnc12)N1CCC(F)(F)[C@@H](Oc2ccc3ccccc3n2)C1	8.28	–	–	–	–
O=C(c1cc(F)ccc1-n1nccn1)N1C2CCC1C(COc1ccc(F)cn1)C2 (racemic)	7.23	6.70	0.81	0.8	–
